Data published in ChEMBL document CHEMBL1137333, “Synthesis, radiosynthesis, and biological evaluation of carbon-11 labeled 2beta-carbomethoxy-3beta-(3'-((Z)-2-haloethenyl)phenyl)nortropanes: candidate radioligands for in vivo imaging of the serotonin transporter with positron emission tomography” (J Med Chem, 2006).

Legend:
Cynomolgus monkey [1] = assay: Uptake in anesthetized cynomolgus monkey putamen after 12.5 mins; type: ADME, organism-based; settings: in vivo
How it was run: (§1)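 Baseline microPET (Concorde P4) scan in anesthetized cynomolgus monkeys after injection of the carbon-11 labeled tracer, with no chase drug. Regional brain time-activity curves were followed over the scan. Tracer radiochemical purity and specific activity were determined by analytical HPLC at the time of injection.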

Cynomolgus monkey [2] = assay: Uptake in anesthetized cynomolgus monkey putamen after 9.5 mins; type: ADME, organism-based; settings: in vivo; how it was run: as §1
Cynomolgus monkey [3] = assay: Uptake in anesthetized cynomolgus monkey medulla after 45.0 mins; type: ADME, organism-based, Medulla of organ; settings: in vivo, 0.75 h
How it was run: (§2)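 Baseline microPET scan (P4 scanner) of anesthetized cynomolgus monkeys after injection of the carbon-11 labelled nortropane tracer. Two baseline studies were run per tracer. Radioactivity was followed over time in regional brain time-activity curves.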

Cynomolgus monkey [4] = assay: Uptake in anesthetized cynomolgus monkey medulla after 65.0 mins; type: ADME, organism-based, Medulla of organ; settings: in vivo; how it was run: as §2
Cynomolgus monkey [5] = assay: Uptake in anesthetized cynomolgus monkey cerebellum after 0.5 mins; type: ADME, organism-based; settings: in vivo
How it was run: (§3)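 Baseline microPET (Concorde P4) regional brain time-activity curves in anesthetized cynomolgus monkey following injection of the [11C]-labelled tracer, with radioactivity followed over the scan.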

Cynomolgus monkey [6] = assay: Uptake in anesthetized cynomolgus monkey midbrain after 45.0 mins; type: ADME, organism-based; settings: in vivo, 0.75 h; how it was run: as §2
Cynomolgus monkey [7] = assay: Uptake in anesthetized cynomolgus monkey caudate after 75.0 mins; type: ADME, organism-based, Caudate nucleus; settings: in vivo, 1.25 h; how it was run: as §3
Cynomolgus monkey [8] = assay: Ratio of uptake in frontal to cerebellum of anesthetized cynomolgus monkey after 105 mins; type: ADME, organism-based; settings: in vivo, 1.75 h
How it was run: (§4)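 Baseline microPET (Concorde P4) in anesthetized cynomolgus monkey after injection of the [11C]-labelled tracer. Regional time-activity curves were taken, and each region's uptake was divided by cerebellum uptake (low-SERT reference) at 65, 85 and 105 min postinjection.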

Cynomolgus monkey [9] = assay: Uptake in anesthetized cynomolgus monkey pons after 75.0 mins; type: ADME, organism-based; settings: in vivo, 1.25 h; how it was run: as §1
Cynomolgus monkey [10] = assay: Uptake in anesthetized cynomolgus monkey thalamus after 18.5 mins; type: ADME, organism-based; settings: in vivo; how it was run: as §1
Cynomolgus monkey [11] = assay: Uptake in anesthetized cynomolgus monkey frontal after 65.0 mins; type: ADME, organism-based, Frontal cortex; settings: in vivo; how it was run: as §2
Cynomolgus monkey [12] = assay: Uptake in anesthetized cynomolgus monkey putamen after 2.5 mins; type: ADME, organism-based; settings: in vivo; how it was run: as §1
Cynomolgus monkey [13] = assay: Uptake in anesthetized cynomolgus monkey cerebellum after 3.5 mins; type: ADME, organism-based; settings: in vivo; how it was run: as §3
Cynomolgus monkey [14] = assay: Uptake in anesthetized cynomolgus monkey thalamus after 55.0 mins; type: ADME, organism-based; settings: in vivo; how it was run: as §1
Cynomolgus monkey [15] = assay: Uptake in anesthetized cynomolgus monkey frontal after 3.5 mins; type: ADME, organism-based, Frontal cortex; settings: in vivo; how it was run: as §2
Cynomolgus monkey [16] = assay: Uptake in anesthetized cynomolgus monkey thalamus after 3.5 mins; type: ADME, organism-based; settings: in vivo; how it was run: as §1
Cynomolgus monkey [17] = assay: Uptake in anesthetized cynomolgus monkey medulla after 3.5 mins; type: ADME, organism-based, Medulla of organ; settings: in vivo; how it was run: as §2
Cynomolgus monkey [18] = assay: Uptake in anesthetized cynomolgus monkey frontal after 22.5 mins; type: ADME, organism-based, Frontal cortex; settings: in vivo, 0.375 h; how it was run: as §2
Cynomolgus monkey [19] = assay: Uptake in anesthetized cynomolgus monkey occipital after 22.5 mins; type: ADME, organism-based, Occipital cortex; settings: in vivo, 0.375 h; how it was run: as §2
Cynomolgus monkey [20] = assay: Uptake in anesthetized cynomolgus monkey pons after 9.5 mins; type: ADME, organism-based; settings: in vivo
How it was run: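 Carbon-11 labelled tracer injected into anesthetized cynomolgus monkeys under baseline conditions. Regional brain radioactivity was followed by microPET (Concorde microPET P4) and expressed as time-activity curves for the brain regions. Two baseline studies were run per tracer. Tracer radiochemical purity and specific activity were determined by analytical HPLC at the time of injection.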

Cynomolgus monkey [21] = assay: Uptake in anesthetized cynomolgus monkey cerebellum after 95.0 mins; type: ADME, organism-based; settings: in vivo; how it was run: as §3
Cynomolgus monkey [22] = assay: Uptake in anesthetized cynomolgus monkey frontal after 75.0 mins; type: ADME, organism-based, Frontal cortex; settings: in vivo, 1.25 h; how it was run: as §2
Cynomolgus monkey [23] = assay: Ratio of uptake in putamen to cerebellum of anesthetized cynomolgus monkey after 85 mins; type: ADME, organism-based; settings: in vivo; how it was run: as §4
Cynomolgus monkey [24] = assay: Uptake in anesthetized cynomolgus monkey midbrain after 115.0 mins; type: ADME, organism-based; settings: in vivo; how it was run: as §2
Cynomolgus monkey [25] = assay: Ratio of uptake in midbrain to cerebellum of anesthetized cynomolgus monkey after 65 mins; type: ADME, organism-based; settings: in vivo; how it was run: as §4
Cynomolgus monkey [26] = assay: Uptake in anesthetized cynomolgus monkey medulla after 1.5 mins; type: ADME, organism-based, Medulla of organ; settings: in vivo, 0.025 h; how it was run: as §2
Cynomolgus monkey [27] = assay: Uptake in anesthetized cynomolgus monkey putamen after 6.5 mins; type: ADME, organism-based; settings: in vivo; how it was run: as §1
Cynomolgus monkey [28] = assay: Uptake in anesthetized cynomolgus monkey thalamus after 45.0 mins; type: ADME, organism-based; settings: in vivo, 0.75 h; how it was run: as §1
Cynomolgus monkey [29] = assay: Uptake in anesthetized cynomolgus monkey occipital after 85.0 mins; type: ADME, organism-based, Macaca mulatta, Occipital cortex; settings: rhesus monkey, in vivo; how it was run: as §2
Cynomolgus monkey [30] = assay: Uptake in anesthetized cynomolgus monkey putamen after 65.0 mins; type: ADME, organism-based; settings: in vivo; how it was run: as §1
Cynomolgus monkey [31] = assay: Uptake in anesthetized cynomolgus monkey thalamus after 85.0 mins; type: ADME, organism-based; settings: in vivo; how it was run: as §1
Cynomolgus monkey [32] = assay: Uptake in anesthetized cynomolgus monkey pons after 0.5 mins; type: ADME, organism-based; settings: in vivo; how it was run: as §2
Cynomolgus monkey [33] = assay: Ratio of uptake in putamen to cerebellum of anesthetized cynomolgus monkey after 65 mins; type: ADME, organism-based; settings: in vivo; how it was run: as §4
Cynomolgus monkey [34] = assay: Uptake in anesthetized cynomolgus monkey medulla after 2.5 mins; type: ADME, organism-based, Medulla of organ; settings: in vivo; how it was run: as §2
Cynomolgus monkey [35] = assay: Ratio of uptake in midbrain to cerebellum of anesthetized cynomolgus monkey after 85 mins; type: ADME, organism-based; settings: in vivo; how it was run: as §4
Cynomolgus monkey [36] = assay: Uptake in anesthetized cynomolgus monkey putamen after 85.0 mins; type: ADME, organism-based; settings: in vivo; how it was run: as §1
Cynomolgus monkey [37] = assay: Uptake in anesthetized cynomolgus monkey caudate after 27.5 mins; type: ADME, organism-based, Caudate nucleus; settings: in vivo; how it was run: as §3
Cynomolgus monkey [38] = assay: Ratio of uptake in medulla to cerebellum of anesthetized cynomolgus monkey after 105 mins; type: ADME, organism-based; settings: in vivo, 1.75 h; how it was run: as §4
Cynomolgus monkey [39] = assay: Uptake in anesthetized cynomolgus monkey pons after 85.0 mins; type: ADME, organism-based; settings: in vivo; how it was run: as §1
Cynomolgus monkey [40] = assay: Uptake in anesthetized cynomolgus monkey pons after 27.5 mins; type: ADME, organism-based; settings: in vivo; how it was run: as §1
Cynomolgus monkey [41] = assay: Uptake in anesthetized cynomolgus monkey putamen after 45.0 mins; type: ADME, organism-based; settings: in vivo, 0.75 h; how it was run: as §1
Cynomolgus monkey [42] = assay: Ratio of uptake in midbrain to cerebellum of anesthetized cynomolgus monkey after 105 mins; type: ADME, organism-based; settings: in vivo, 1.75 h; how it was run: as §4
Cynomolgus monkey [43] = assay: Ratio of uptake in thalamus to cerebellum of anesthetized cynomolgus monkey after 65 mins; type: ADME, organism-based; settings: in vivo; how it was run: as §4
Cynomolgus monkey [44] = assay: Uptake in anesthetized cynomolgus monkey putamen after 3.5 mins; type: ADME, organism-based; settings: in vivo; how it was run: as §1
Cynomolgus monkey [45] = assay: Ratio of uptake in caudate to cerebellum of anesthetized cynomolgus monkey after 105 mins; type: ADME, organism-based; settings: in vivo, 1.75 h; how it was run: as §4
Cynomolgus monkey [46] = assay: Uptake in anesthetized cynomolgus monkey occipital after 4.5 mins; type: ADME, organism-based, Occipital cortex; settings: in vivo, 0.075 h; how it was run: as §2
Cynomolgus monkey [47] = assay: Uptake in anesthetized cynomolgus monkey frontal after 15.5 mins; type: ADME, organism-based, Frontal cortex; settings: in vivo; how it was run: as §2
Cynomolgus monkey [48] = assay: Uptake in anesthetized cynomolgus monkey putamen after 27.5 mins; type: ADME, organism-based; settings: in vivo; how it was run: as §1
Cynomolgus monkey [49] = assay: Ratio of uptake in pons to cerebellum of anesthetized cynomolgus monkey after 85 mins; type: ADME, organism-based; settings: in vivo; how it was run: as §4
Cynomolgus monkey [50] = assay: Uptake in anesthetized cynomolgus monkey medulla after 27.5 mins; type: ADME, organism-based, Medulla of organ; settings: in vivo; how it was run: as §2
Cynomolgus monkey [51] = assay: Uptake in anesthetized cynomolgus monkey cerebellum after 15.5 mins; type: ADME, organism-based, Macaca mulatta; settings: rhesus monkey, in vivo; how it was run: as §3
Cynomolgus monkey [52] = assay: Uptake in anesthetized cynomolgus monkey medulla after 6.5 mins; type: ADME, organism-based, Medulla of organ; settings: in vivo; how it was run: as §2
Cynomolgus monkey [53] = assay: Uptake in anesthetized cynomolgus monkey pons after 3.5 mins; type: ADME, organism-based; settings: in vivo; how it was run: as §1
Cynomolgus monkey [54] = assay: Uptake in anesthetized cynomolgus monkey medulla after 75.0 mins; type: ADME, organism-based, Medulla of organ; settings: in vivo, 1.25 h; how it was run: as §2
Cynomolgus monkey [55] = assay: Uptake in anesthetized cynomolgus monkey medulla after 22.5 mins; type: ADME, organism-based, Medulla of organ; settings: in vivo, 0.375 h; how it was run: as §2

SMILES: [11CH3]OC(=O)[C@@H]1C2CCC(C[C@@H]1c1cccc(/C=C/I)c1)N2 (stereo not given in full)
- Drug uptake (Cynomolgus monkey [1]): 5.9
- Drug uptake (Cynomolgus monkey [2]): 5.39
- Drug uptake (Cynomolgus monkey [3]): 7.21
- Drug uptake (Cynomolgus monkey [4]): 6.94
- Drug uptake (Cynomolgus monkey [5]): 0.01
- Drug uptake (Cynomolgus monkey [6]): 7.66
- Drug uptake (Cynomolgus monkey [7]): 5.71
- Ratio (Cynomolgus monkey [8]): 1.2
- Drug uptake (Cynomolgus monkey [9]): 5.92
- Drug uptake (Cynomolgus monkey [10]): 6.41
- Drug uptake (Cynomolgus monkey [11]): 3.9
- Drug uptake (Cynomolgus monkey [12]): 1.14
- Drug uptake (Cynomolgus monkey [13]): 2.19
- Drug uptake (Cynomolgus monkey [14]): 7.12
- Drug uptake (Cynomolgus monkey [15]): 1.21
- Drug uptake (Cynomolgus monkey [16]): 2.1
- Drug uptake (Cynomolgus monkey [17]): 2.62
- Drug uptake (Cynomolgus monkey [18]): 4.03
- Drug uptake (Cynomolgus monkey [19]): 5.01
- Drug uptake (Cynomolgus monkey [20]): 4.69
- Drug uptake (Cynomolgus monkey [21]): 3.46
- Drug uptake (Cynomolgus monkey [22]): 3.73
- Ratio (Cynomolgus monkey [23]): 1.8
- Drug uptake (Cynomolgus monkey [24]): 7.23
- Ratio (Cynomolgus monkey [25]): 1.7
- Drug uptake (Cynomolgus monkey [26]): 0.39
- Drug uptake (Cynomolgus monkey [27]): 4.68
- Drug uptake (Cynomolgus monkey [28]): 7.14
- Drug uptake (Cynomolgus monkey [29]): 4
- Drug uptake (Cynomolgus monkey [30]): 7.06
- Drug uptake (Cynomolgus monkey [31]): 6.65
- Drug uptake (Cynomolgus monkey [32]): 0.01
- Ratio (Cynomolgus monkey [33]): 1.6
- Drug uptake (Cynomolgus monkey [34]): 1.4
- Ratio (Cynomolgus monkey [35]): 2
- Drug uptake (Cynomolgus monkey [36]): 6.58
- Drug uptake (Cynomolgus monkey [37]): 5.41
- Ratio (Cynomolgus monkey [38]): 2.1
- Drug uptake (Cynomolgus monkey [39]): 5.86
- Drug uptake (Cynomolgus monkey [40]): 5.94
- Drug uptake (Cynomolgus monkey [41]): 7.16
- Ratio (Cynomolgus monkey [42]): 2.4
- Ratio (Cynomolgus monkey [43]): 1.6
- Drug uptake (Cynomolgus monkey [44]): 2.12
- Ratio (Cynomolgus monkey [45]): 1.7
- Drug uptake (Cynomolgus monkey [46]): 2.44
- Drug uptake (Cynomolgus monkey [47]): 3.69
- Drug uptake (Cynomolgus monkey [48]): 6.94
- Ratio (Cynomolgus monkey [49]): 1.6
- Drug uptake (Cynomolgus monkey [50]): 7.04
- Drug uptake (Cynomolgus monkey [51]): 5.73
- Drug uptake (Cynomolgus monkey [52]): 5.28
- Drug uptake (Cynomolgus monkey [53]): 1.79
- Drug uptake (Cynomolgus monkey [54]): 6.9
- Drug uptake (Cynomolgus monkey [55]): 6.95
